# Legend:
# [1] = target: T1, Monocarboxylate transporter 1 (Rattus norvegicus, UniProt P53987); test: Inhibition of MCT1-mediated lactate transport in rat RBE4 cells incubated for 15 mins by [14C]-lactate uptake assay; type: cell-based
# T1 sequence (P53987 whole entry): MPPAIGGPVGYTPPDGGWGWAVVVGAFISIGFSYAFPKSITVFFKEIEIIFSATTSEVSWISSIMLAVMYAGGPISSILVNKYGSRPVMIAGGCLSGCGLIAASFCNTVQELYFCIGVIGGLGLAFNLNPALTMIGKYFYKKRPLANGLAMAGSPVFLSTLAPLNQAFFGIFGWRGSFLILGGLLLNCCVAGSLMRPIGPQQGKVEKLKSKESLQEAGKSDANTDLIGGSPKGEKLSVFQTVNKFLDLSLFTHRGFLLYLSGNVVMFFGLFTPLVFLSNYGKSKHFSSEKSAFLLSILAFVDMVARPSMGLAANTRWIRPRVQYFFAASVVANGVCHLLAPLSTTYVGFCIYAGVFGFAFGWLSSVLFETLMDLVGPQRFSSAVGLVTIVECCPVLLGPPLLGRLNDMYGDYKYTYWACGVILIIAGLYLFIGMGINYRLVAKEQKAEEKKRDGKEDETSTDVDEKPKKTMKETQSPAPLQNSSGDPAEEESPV
# Procedure, shortened: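 MCT1 inhibition measured as [14C]-lactate uptake in rat brain endothelial RBE4 cells, which highly express MCT1 (Western blot). IC50 is the test-compound concentration causing 50% transport inhibition.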
# Mus musculus [2] = test: Toxicity in CD1(ICR) mouse assessed as induction of weight gain at 50 mg/kg, po bid for 3 weeks; type: organism-based; conditions: in vivo, 504 h
# Procedure, shortened: (§1)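 In a follow-up systemic toxicity study, healthy ICR mice were dosed at 50 mg/kg either by oral gavage twice daily or ip once daily. Mortality and body weight gain were compared with a control group.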
# Mus musculus [3] = test: Toxicity in CD1(ICR) mouse assessed as induction of weight gain at 6.67 mg/kg, ip bid for 3 weeks; type: organism-based; conditions: in vivo, 504 h
# Procedure, shortened: (§2)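 Healthy ICR mice were given 6.67 mg/kg ip, twice daily, in 0.1% DMSO in saline for three weeks. Survival and body weight gain were recorded and compared with a control group.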
# [4] = Solubility in water; type: physicochemical
# Mus musculus [5] = test: Toxicity in CD1(ICR) mouse assessed as survival at 50 mg/kg, po bid for 3 weeks; type: organism-based; conditions: in vivo, 504 h; procedure, shortened: as §1
# Mus musculus [6] = test: Toxicity in CD1(ICR) mouse assessed as induction of weight gain at 50 mg/kg, ip qd for 3 weeks; type: organism-based; conditions: in vivo, 504 h; procedure, shortened: as §1
# Mus musculus [7] = test: Toxicity in CD1(ICR) mouse assessed as survival at 6.67 mg/kg, ip bid for 3 weeks; type: organism-based; conditions: in vivo, 504 h; procedure, shortened: as §2
# Mus musculus [8] = test: Toxicity in CD1(ICR) mouse assessed as induction of weight gain at 6.67 mg/kg, ip bid for 3 weeks; conditions: in vivo, 504 h
# Mus musculus [9] = test: Toxicity in CD1(ICR) mouse assessed as survival at 50 mg/kg, ip qd for 3 weeks; type: organism-based; conditions: in vivo, 504 h; procedure, shortened: as §1
# Mus musculus [10] = test: Toxicity in CD1(ICR) mouse assessed as survival at 6.67 mg/kg, ip bid for 3 weeks; conditions: in vivo, 504 h
# [11] = Tmax in CD1(ICR) mouse at 100 mg/kg, ip by LC-MS/MS method; type: ADME, organism-based; conditions: in vivo
# Procedure, shortened: (§3)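 Preliminary pharmacokinetics in ICR mice. Sixty mice were split into two groups and given 100 mg/kg, one group intraperitoneally and the other intragastrically.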
# Mus musculus [12] = test: Drug elimination in CD1(ICR) mouse at 100 mg/kg, ig by LC-MS/MS method; type: ADME, organism-based; conditions: in vivo, po; procedure, shortened: as §3
# Mus musculus [13] = test: Drug elimination in CD1(ICR) mouse at 100 mg/kg, ip by LC-MS/MS method; type: ADME, organism-based; conditions: in vivo; procedure, shortened: as §3
# [14] = Tmax in CD1(ICR) mouse at 100 mg/kg, ig by LC-MS/MS method; type: ADME, organism-based; conditions: in vivo, po; procedure, shortened: as §3
SMILES,IC50 [1],also measured
N#C/C(=C\c1ccc([N+](=O)[O-])cc1)C(=O)O,500 nM,–
CCc1ccc(/C=C(\C#N)C(=O)O)cc1,500 nM,–
N#C/C(=C\c1ccc(Cl)cc1)C(=O)O,500 nM,–
N#C/C(=C\c1ccc(Br)cc1)C(=O)O,500 nM,–
N#C/C(=C\c1ccc(C#N)cc1)C(=O)O,500 nM,–
N#C/C(=C\c1ccc2c(c1)OCO2)C(=O)O,500 nM,–
CCN(CC)c1ccc(/C=C(\C#N)C(=O)O)cc1,70 nM,–
CCCN(CCC)c1ccc(/C=C(\C#N)C(=O)O)cc1,10 nM,–
CCCCN(CCCC)c1ccc(/C=C(\C#N)C(=O)O)cc1,30 nM,–
CC(C)CN(CC(C)C)c1ccc(/C=C(\C#N)C(=O)O)cc1,100 nM,–
CCCCCN(CCCCC)c1ccc(/C=C(\C#N)C(=O)O)cc1,140 nM,–
CCCCCCN(CCCCCC)c1ccc(/C=C(\C#N)C(=O)O)cc1,880 nM,–
C=CCN(CC=C)c1ccc(/C=C(\C#N)C(=O)O)cc1,110 nM,–
C#CCN(CC#C)c1ccc(/C=C(\C#N)C(=O)O)cc1,400 nM,–
N#C/C(=C\c1ccc(N(c2ccccc2)c2ccccc2)cc1)C(=O)O,30 nM,–
N#C/C(=C\c1ccc(N2CCCC2)cc1)C(=O)O,70 nM,–
N#C/C(=C\c1ccc(N2CCCCC2)cc1)C(=O)O,140 nM,–
CCCN(CCC)c1ccc(/C=C(\C#N)C(=O)O)c(OC)c1,12 nM,–
COc1cc(N(CC(C)C)CC(C)C)ccc1/C=C(\C#N)C(=O)O,11 nM,–
CCCCCN(CCCCC)c1ccc(/C=C(\C#N)C(=O)O)c(OC)c1,34 nM,–
COc1cc(N(c2ccccc2)c2ccccc2)ccc1/C=C(\C#N)C(=O)[O-].[Na+],11 nM,Activity (Mus musculus [2]): Non-toxic; Activity (Mus musculus [3]): Non-toxic; solubility [4]: 1000 µg/mL; Activity (Mus musculus [5]): Non-toxic; Activity (Mus musculus [6]): Non-toxic; Activity (Mus musculus [7]): Non-toxic; Activity (Mus musculus [8]): Non-toxic; Activity (Mus musculus [9]): Non-toxic; Activity (Mus musculus [10]): Non-toxic; Tmax [11]: 15 min; Drug excretion (Mus musculus [12]): <= 24 hr; Drug excretion (Mus musculus [13]): <= 24 hr; Tmax [14]: 18 min
C=CCN(CC=C)c1ccc(/C=C(\C#N)C(=O)O)c(OC)c1,29 nM,–
COc1cc(N2CCCC2)ccc1/C=C(\C#N)C(=O)[O-].[Na+],48 nM,solubility [4]: > 7000 µg/mL
COc1cc(N2CCCCC2)ccc1/C=C(\C#N)C(=O)[O-].[Na+],25 nM,solubility [4]: > 7000 µg/mL
Cc1ccc(/C=C(\C#N)C(=O)O)cc1,500 nM,–
CN(C)c1ccc(/C=C(\C#N)C(=O)O)cc1,140 nM,–
COc1ccc(/C=C(\C#N)C(=O)O)cc1,500 nM,–
N#C/C(=C\c1ccc(F)cc1)C(=O)O,500 nM,–
